Experimental data published in ChEMBL document CHEMBL4477254, “Synthesis and biological evaluation of some novel triazole hybrids of curcumin mimics and their selective anticancer activity against breast and prostate cancer cell lines” (Bioorg Med Chem Lett, 2016).
Converted amounts (≈) assume the structure as drawn. The source made the active and inactive calls. No cut-off for these calls is given here.

Columns and labels:
[1] = system: MCF7; experiment: Cytotoxicity against human MCF7 cells assessed as decrease in cell viability after 24 hrs by MTT assay; assay type: functional, cell-based; settings: MCF7, 24 h
Outline: (§1)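 Cell viability by MTT after 24 h compound exposure; curcumin as standard. IC50 in µM from three independent experiments, expressed as mean ± SE.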

[2] = system: MDA-MB-231; experiment: Cytotoxicity against human MDA-MB-231 cells assessed as decrease in cell viability after 24 hrs by MTT assay; assay type: functional, cell-based; settings: MDA-MB-231, 24 h; outline: as §1
[3] = system: 4T1; experiment: Cytotoxicity against mouse 4T1 cells assessed as decrease in cell viability after 24 hrs by MTT assay; assay type: functional, cell-based; settings: 4T1, 24 h; outline: as §1
[4] = system: PC-3; experiment: Cytotoxicity against human PC3 cells assessed as decrease in cell viability after 24 hrs by MTT assay; assay type: functional, cell-based; settings: PC-3, 24 h; outline: as §1
[5] = system: DU-145; experiment: Cytotoxicity against human DU145 cells assessed as decrease in cell viability after 24 hrs by MTT assay; assay type: functional, cell-based; settings: DU-145, 24 h; outline: as §1
[6] = system: HEK293; experiment: Cytotoxicity against human HEK293 cells assessed as decrease in cell viability after 24 hrs by MTT assay; assay type: cell-based; settings: HEK293, 24 h; outline: as §1
[7] = system: MCF7; experiment: Cell cycle arrest in human MCF7 cells assessed as accumulation at S phase at 3 uM after 24 hrs by propidium iodide staining based flow cytometry (reference value: 34.03%); assay type: functional
Outline: (§2)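 Cells treated 24 h with test compound, MCF-7 at various concentrations and PC-3 at various concentrations; cells harvested, stained with propidium iodide and acquired by flow cytometry for cell cycle phase distribution.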

[8] = system: MCF7; experiment: Cell cycle arrest in human MCF7 cells assessed as accumulation at G2/M phase at 6 uM after 24 hrs by propidium iodide staining based flow cytometry (reference value: 20.30%); assay type: functional; outline: as §2
[9] = system: MCF7; experiment: Cell cycle arrest in human MCF7 cells assessed as accumulation at G0/G1 phase at 9 uM after 24 hrs by propidium iodide staining based flow cytometry (reference value: 45.67%); assay type: functional; outline: as §2
[10] = system: MCF7; experiment: Induction of apoptosis in human MCF7 cells assessed as early apoptotic cells at 3 uM after 24 hrs by annexin V-FITC/propidium iodide staining based flow cytometry (reference value: 7.36%); assay type: functional
Outline: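 Apoptosis by Annexin V-FITC/PI dual staining: MCF-7 cells treated 24 h at 3, 6 and 9 µM, then harvested, stained and acquired by flow cytometry; early apoptotic = AnnexinV+/PI−, live = AnnexinV−/PI−, necrotic = AnnexinV−/PI+.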

[11] = system: MCF7; experiment: Induction of apoptosis in human MCF7 cells assessed as viable cells at 6 uM after 24 hrs by annexin V-FITC/propidium iodide staining based flow cytometry (reference value: 82.63%); assay type: functional; settings: MCF7, 24 h, read-out: Activity
Outline: (§3)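 MCF-7 cells exposed to 3, 6 or 9 μM and PC-3 cells to 4.8 or 8.8 μM for 24 h, then harvested and dual-stained with Annexin V-FITC/PI and read by flow cytometry. Gates: live AnnexinV⁻/PI⁻, early apoptotic AnnexinV⁺/PI⁻, necrotic AnnexinV⁻/PI⁺.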

[12] = system: MCF7; experiment: Induction of mitochondrial membrane depolarization in human MCF7 cells at 9 uM after 24 hrs by JC-1 staining based flow cytometry (reference value: 11%); assay type: functional
[13] = Stability of the compound in simulated gastric fluid assessed as compound remaining after 1 hr at 37 degC by UPLC analysis; assay type: ADME; settings: read-out: Stability
[14] = system: MCF7; experiment: Decrease in PCNA levels in human MCF7 cells at 3 to 9 uM after 24 hrs by Western blot analysis; assay type: functional, cell-based
Outline: (§4)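 MCF-7 or PC-3 cells treated with compound for 24 h, harvested; PCNA, Bax and Bcl-2 protein expression checked by Western blotting.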

[15] = system: MCF7; experiment: Increase in Bax expression in human MCF7 cells at 3 to 9 uM after 24 hrs by Western blot analysis; assay type: functional, cell-based; outline: as §4
[16] = Stability of the compound in simulated intestinal fluid assessed as compound remaining after 2 hrs at 37 degC by UPLC analysis; assay type: ADME; settings: read-out: Stability
[17] = Stability in rat plasma assessed as compound remaining after 2 hrs at 37 degC by UPLC analysis; assay type: ADME, cell-free; settings: read-out: Stability
Outline: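 Compound was incubated in plasma, and the percentage remaining intact was calculated at time points up to 2 h.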

[18] = Solubility of the compound in distilled water after 24 hrs by HPLC based shake flask method; assay type: physicochemical
[19] = Protein binding in rat plasma at 8 ug/ml after 15 mins by UPLC based charcoal adsorption method; assay type: ADME, cell-free; settings: read-out: PPB (converted)
[20] = system: DU-145; experiment: Potency index, ratio of curcumin IC50 to compound IC50 in human DU145 cells; assay type: functional
Outline: (§5)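 IC50 came from an MTT viability assay after 24 h compound exposure, with curcumin run as the standard. Values are mean ± SE of three independent experiments. The index is the curcumin IC50 divided by the compound IC50 in the same cell line.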

[21] = system: PC-3; experiment: Potency index, ratio of curcumin IC50 to compound IC50 in human PC3 cells; assay type: functional; outline: as §5
[22] = system: MDA-MB-231; experiment: Potency index, ratio of curcumin IC50 to compound IC50 in human MDA-MB-231 cells; assay type: functional; outline: as §5
[23] = system: 4T1; experiment: Potency index, ratio of curcumin IC50 to compound IC50 in mouse 4T1 cells; assay type: functional; outline: as §5
[24] = Half life in liver microsomes (unknown origin) at 5 ug/ml in presence of NADPH by UPLC analysis; assay type: ADME, Microsome
[25] = Intrinsic clearance in liver microsomes (unknown origin) assessed per mg of protein at 5 ug/ml in presence of NADPH by UPLC analysis; assay type: ADME, Microsome
[26] = system: PC-3; experiment: Cell cycle arrest in human PC3 cells assessed as accumulation at G0/G1 phase at 8.8 uM after 24 hrs by propidium iodide staining based flow cytometry (reference value: 72.73%); assay type: functional; outline: as §2
[27] = system: PC-3; experiment: Cell cycle arrest in human PC3 cells assessed as accumulation at G2/M phase at 8.8 uM after 24 hrs by propidium iodide staining based flow cytometry (reference value: 2.25%); assay type: functional; outline: as §2
[28] = system: PC-3; experiment: Induction of morphological changes in human PC3 cells assessed as decrease in cell number at 2.4 to 8.8 uM after 24 hrs by phase contrast microscopy; assay type: functional, cell-based
Outline: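 Cells were exposed to a range of concentrations for 24 h. Cell number and morphology, including detachment from the surface, were assessed by phase-contrast microscopy at 10X magnification.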

[29] = system: PC-3; experiment: Induction of apoptosis in human PC3 cells assessed as necrotic cells at 8.8 uM after 24 hrs by annexin V-FITC/propidium iodide staining based flow cytometry (reference value: 2.52%); assay type: functional; outline: as §3
[30] = system: PC-3; experiment: Induction of apoptosis in human PC3 cells assessed as increase in early apoptotic cells after 24 hrs by annexin V-FITC/propidium iodide staining based flow cytometry; assay type: functional, cell-based; outline: as §3
[31] = system: PC-3; experiment: Induction of apoptosis in human PC3 cells assessed as decrease in live cells after 24 hrs by annexin V-FITC/propidium iodide staining based flow cytometry; assay type: functional, cell-based; outline: as §3
[32] = system: PC-3; experiment: Decrease in PCNA levels in human PC3 cells at 4.8 to 8.8 uM after 24 hrs by Western blot analysis; assay type: functional, cell-based; outline: as §4
[33] = system: PC-3; experiment: Increase in Bax expression in human PC3 cells at 4.8 to 8.8 uM after 24 hrs by Western blot analysis; assay type: functional, cell-based; outline: as §4
[34] = system: PC-3; experiment: Decrease in Bcl-2 expression in human PC3 cells at 4.8 to 8.8 uM after 24 hrs by Western blot analysis; assay type: functional, cell-based; outline: as §4
[35] = Intrinsic hepatic clearance in liver microsomes (unknown origin) assessed per mg of protein at 8 ug/ml in presence of NADPH by UPLC analysis; assay type: ADME, Microsome; settings: read-out: CLH (converted)

| SMILES | IC50 [1] | IC50 [2] | IC50 [3] | IC50 [4] | IC50 [5] | IC50 [6] | remaining at 1 h [13] | remaining at 2 h [16] | remaining at 2 h [17] | solubility thermodynamic at 24 h [18] | fraction unbound at 0.25 h, 8 ug/ml [19] | Ratio IC50 [20] | Ratio IC50 [21] | Ratio IC50 [22] | Ratio IC50 [23] | also measured |
| --- | --- | --- | --- | --- | --- | --- | --- | --- | --- | --- | --- | --- | --- | --- | --- | --- |
| O=C1/C(=C/c2ccccc2F)CN(Cc2cn(Cc3ccc(F)cc3)nn2)C/C1=C\c1ccccc1F | 6 µM | 10 µM | 6.4 µM | 19.4 µM | 8.7 µM | 46 µM | 85% | 65% | 96% | 2.08 µg/mL (≈ 4.16 µM) | 0.188 | ≤ 9.5 | <=5.7 | <=8.3 | <=9.3 | Activity [7]: 36.03%; Activity [8]: 43.6%; Activity [9]: 2.22%; Activity [10]: 25.08%; viability at 6 µM [11]: 50%; Activity [12]: 89.87%; Activity [14]: Active; Activity [15]: Active; half-life at 5 ug/ml [24]: 7.52 min; CLint [25]: 0.176 mL/min/mg |
| Cc1ccc(/C=C2\CN(Cc3cn(Cc4ccccc4F)nn3)C/C(=C\c3ccc(C)cc3)C2=O)cc1 | 28.7 µM | 10 µM | 18 µM | 8.8 µM | 9.5 µM | > 100 µM | 92% | 30% | 90% | 1.12 µg/mL (≈ 2.27 µM) | 0.0301 | ≤ 9.5 | <=5.7 | <=8.3 | <=9.3 | Activity [26]: 67.5%; Activity [27]: 8.9%; Activity [28]: Active; Activity [29]: 0.75%; Activity [30]: Dose-dependent effect; Activity [31]: Dose-dependent effect; Activity [32]: Active; Activity [33]: Active; Activity [34]: Active; CLint scaled at 8 ug/ml [35]: 2630 mL/min/kg |
